# Reference: ChEMBL document CHEMBL1138699, “Design, synthesis, and biological evaluation of the first selective nonpeptide AT2 receptor agonist” (J Med Chem, 2004)
# Experiments:
# Rattus norvegicus [1] = assay: Concentration of compound required to stimulate secretion of duodenal alkaline secretion in rats when administered intralbuminally was determined; type: functional
# Summary of the method: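 Same anaesthetized Sprague-Dawley duodenal pH-stat preparation (saline perfusate titrated to pH 7.4 with 0.02 M HCl). Here the agonist went into the intraluminal perfusate at 100 µM, with PD 123,319 at 150 µM intraluminally for antagonism. Net change over basal at 30-45 min; n = 5.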
# [2] = biological target: T1, Angiotensin II receptor (AT-1) type-1 (Rattus norvegicus, UniProt P29089+P25095); assay: Displacement of [125I]-Ang II from rat liver membrane angiotensin II type 1 (AT1) receptor
# T1 sequence (P29089 whole entry): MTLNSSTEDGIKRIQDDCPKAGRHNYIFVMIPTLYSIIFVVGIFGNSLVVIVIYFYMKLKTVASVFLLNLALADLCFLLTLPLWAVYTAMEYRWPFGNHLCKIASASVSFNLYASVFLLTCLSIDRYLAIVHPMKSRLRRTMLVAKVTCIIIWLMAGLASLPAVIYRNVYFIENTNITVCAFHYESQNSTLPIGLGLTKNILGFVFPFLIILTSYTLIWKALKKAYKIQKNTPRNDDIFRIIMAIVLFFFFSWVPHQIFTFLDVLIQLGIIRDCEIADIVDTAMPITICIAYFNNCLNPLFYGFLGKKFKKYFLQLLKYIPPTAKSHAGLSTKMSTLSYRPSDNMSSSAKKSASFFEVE
# T1 sequence (P25095 whole entry): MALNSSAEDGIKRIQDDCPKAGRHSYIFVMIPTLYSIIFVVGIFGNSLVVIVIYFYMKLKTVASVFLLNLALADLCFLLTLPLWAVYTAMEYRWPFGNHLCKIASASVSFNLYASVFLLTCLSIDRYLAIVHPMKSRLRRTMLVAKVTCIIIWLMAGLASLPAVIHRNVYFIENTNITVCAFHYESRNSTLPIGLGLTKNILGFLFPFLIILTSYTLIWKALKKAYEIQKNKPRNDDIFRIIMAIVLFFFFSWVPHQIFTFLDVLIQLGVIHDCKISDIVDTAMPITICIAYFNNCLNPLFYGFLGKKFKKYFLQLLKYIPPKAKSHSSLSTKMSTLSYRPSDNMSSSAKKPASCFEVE
# Rattus norvegicus [3] = species on record: Rattus norvegicus; assay: Compound was tested for its ability to rise duodenal alkaline secretion in rats was determined; type: functional
# Summary of the method: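 Anaesthetized (pentobarbital ip 60 mg/kg, then 30 mg kg-1 h-1) nonfasted male Sprague-Dawley rats at 38 °C. Isolated duodenal segment with bile duct diverted, perfused with recirculating isotonic saline. HCO3- output pH-stat titrated to pH 7.4 with 0.02 M HCl. Intravenous infusion; net change is the 30-45 min value minus the last 15 min basal. Mean ± SEM, n = 5; ANOVA with Bonferroni.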
# [4] = biological target: Mitogen-activated protein kinase 3 (Homo sapiens) (UniProt P27361); assay: Concentration required to abolish MAPK activity in mouse neuroblastoma and rat glioma hybrid NG 108-15 cells; type: functional, cell-based
# [5] = biological target: Type-2 angiotensin II receptor (Sus scrofa); assay: Displacement of [125I]-Ang II from pig uterus membrane angiotensin II type 2 (AT2) receptor
# NG108-15 [6] = assay: Concentration of compound required to induce neurite outgrowth in mouse neuroblastoma and rat glioma hybrid NG 108-15 cells was determined; type: functional
# Summary of the method: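 NG108-15 cells (passage 7-30) in DMEM/10% FBS/HAT at 37 °C, 7% CO2, plated at 3 × 10^4 cells per 35 mm dish. First stimulation 24 h after plating, agonist given daily over 1 pM-1 µM for 3 days. Phase-contrast scoring: a neurite longer than the cell body counts as positive. At least 140 cells, three independent experiments.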
# [7] = Bioavailability after oral administration in rat was determined; range is 20-30; type: ADME, organism-based; settings: in vivo, read-out: Bioavailabiility
# Summary of the method: (§1)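 Male Sprague-Dawley rats (ca. 6-7 weeks), triplicate groups; oral gavage at 30, 100 and 300 µg/kg and single iv tail-vein bolus at 30 µg/kg. Tail-vein blood at 30 min and 1, 2, 4, 6, 8, 24 h, heparinized plasma, acetonitrile precipitation, LC-MS/MS (positive-ion SRM 476.3→293.2). Bioavailability from AUC0-8h rather than AUC0-∞.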
# NG108-15 [8] = assay: Concentration of compound required to induce cell death of mouse neuroblastoma and rat glioma hybrid NG 108-15 cells was determined; type: functional
# Summary of the method: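 NG108-15 neuroblastoma × glioma hybrid cells (passage 7-30) were grown in DMEM with 10% FBS, HAT supplement and gentamycin at 37 °C under 7% CO2. They were treated 24 h after plating, with compound added daily, at 1 pM to 1 µM for 3 days. Cell death was judged by phase-contrast microscopy and micrographs.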
# [9] = Half life after oral administration in rat was determined; type: ADME, organism-based; settings: in vivo; summary of the method: as §1
# Chain of Mitogen-activated protein kinase 3 (Homo sapiens) (P27361 whole entry): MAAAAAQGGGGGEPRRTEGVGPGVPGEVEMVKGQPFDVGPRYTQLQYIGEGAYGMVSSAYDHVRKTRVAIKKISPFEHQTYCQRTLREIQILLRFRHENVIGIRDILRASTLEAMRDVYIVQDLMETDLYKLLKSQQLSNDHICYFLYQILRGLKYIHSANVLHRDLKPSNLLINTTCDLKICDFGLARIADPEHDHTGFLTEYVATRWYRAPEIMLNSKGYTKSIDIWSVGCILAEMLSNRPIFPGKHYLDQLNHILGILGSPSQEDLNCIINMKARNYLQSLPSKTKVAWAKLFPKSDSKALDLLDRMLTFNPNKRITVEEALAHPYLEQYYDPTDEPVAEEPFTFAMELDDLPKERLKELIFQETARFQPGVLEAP
structure (smiles),measurement,setting,value
Cc1cc(Cn2cnc3c2C[C@@H](C(=O)O)N(C(=O)C(c2ccccc2)c2ccccc2)C3)ccc1N(C)C.O=C(O)C(F)(F)F.O=C(O)C(F)(F)F,Activity,Rattus norvegicus [1],150 µM
same,IC50,[2],> 10000 nM
same,Activity,Rattus norvegicus [3],0.3 mg/h/kg
CCCCOC(=O)NS(=O)(=O)c1sc(CC(C)C)cc1-c1ccc(C#N)cc1,Ki,[2],> 10000 nM
CCCCOC(=O)NS(=O)(=O)c1sc(CC(C)C)cc1-c1ccc(Cn2c(CC)nc3ccccc32)cc1,Ki,[2],> 10000 nM
CCCCOC(=O)NS(=O)(=O)c1sc(CC(C)C)cc1Cc1ccc(C#N)cc1,Ki,[2],> 10000 nM
CCCCOC(=O)NS(=O)(=O)c1sc(CC(C)C)cc1-c1ccc(Cn2ccnc2C)cc1,Ki,[2],> 10000 nM
CCCCOC(=O)NS(=O)(=O)c1sc(CC(C)C)cc1-c1ccc(CC#N)cc1,Ki,[2],100 nM
CCCCOC(=O)NS(=O)(=O)c1sc(CC(C)C)cc1-c1ccc(Cn2cnc3ccccc32)cc1,Ki,[2],500 nM
COc1cccc(-c2cc(=O)c3ccccc3o2)c1N,Activity,[4],10 µM
CCCCOC(=O)NS(=O)(=O)c1ccc(Cc2cccc(OC)c2)cc1-c1ccc(Cn2c(CC)nc3c(C)cc(C)nc32)cc1,IC50,[5],101 nM
same,IC50,[2],1.4 nM
CCCCOC(=O)NS(=O)(=O)c1sc(CC(C)C)cc1-c1ccc(Cn2ccnc2)cc1 [BULOXIBUTID],Activity,NG108-15 [6],> 0.1 nM
same,bioavailability,[7],< 30%
same,Activity,Rattus norvegicus [1],100 µM
same,Activity,NG108-15 [8],1 µM
same,half-life,[9],4 h
same,Ki,[2],> 10000 nM
same,Activity,Rattus norvegicus [3],0.03 mg/h/kg
CCCCOC(=O)NS(=O)(=O)c1sc(CC(C)C)cc1Cc1ccc(-n2ccnc2)cc1,Ki,[2],> 10000 nM
CCCCOC(=O)NS(=O)(=O)c1sc(CC(C)C)cc1-c1ccc(Cn2c(CC)nc3c(C)cc(C)nc32)cc1,IC50,[2],1.1 nM
same,Ki,[2],3.9 nM
CCCCOC(=O)NS(=O)(=O)c1sc(CC(C)C)cc1-c1ccc(Cn2cnc3cccnc32)cc1,Ki,[2],> 10000 nM
